# Assays:
# Format in all cases: cell-based
# [1] = target: Histone-lysine N-methyltransferase EZH2 (Mus musculus) (UniProt Q61188); experiment: Inhibition of EZH2 in mouse B16-F1 migrating cells assessed as fold change in H3K27me3-independent regulated Hells-mRNA expression at 3 uM measured by […] analysis relative to control cells
# How it was run: (§1)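 Confluent B16-F1 cells on fibronectin-coated plates were scratched at multiple sites, washed once with DMEM and left to migrate 3 h in growth medium (37 °C, 7% CO2); unscratched cells served as control. GSK343 (3 µM) was added 3 h before lysis. Poly A mRNA was sequenced (RNA-seq), with 5 replicates for untreated and 3 for treated cells. Differential expression was called by linear model with batch correction, at FDR <0.05 and fold change ≥1.3.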
# [2] = target: Histone-lysine N-methyltransferase EZH2 (Mus musculus) (UniProt Q61188); experiment: Inhibition of EZH2 in mouse B16-F1 migrating cells assessed as fold change in H3K27me3-independent regulated Klf15-mRNA expression at 3 uM measured by […] analysis relative to control cells; how it was run: as §1
# [3] = target: Histone-lysine N-methyltransferase EZH2 (Mus musculus) (UniProt Q61188); experiment: Inhibition of EZH2 in mouse B16-F1 migrating cells assessed as fold change in H3K27me3-buffered regulated Tuba4a-mRNA expression at 3 uM measured by […] analysis relative to control cells; how it was run: as §1
# [4] = target: Histone-lysine N-methyltransferase EZH2 (Mus musculus) (UniProt Q61188); experiment: Inhibition of EZH2 in mouse B16-F1 migrating cells assessed as fold change in H3K27me3-buffered regulated Paxbp1-mRNA expression at 3 uM measured by […] analysis relative to control cells
# How it was run: (§2)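 Confluent B16-F1 cells on fibronectin-coated plates, cultured at 37 °C and 7% CO2, were scratched at multiple sites to induce migration. They were then held 3 h in growth medium containing 3 µM GSK343, with the inhibitor added 3 h before lysis. Unscratched cells served as controls. Poly A mRNA was analysed by RNA-seq (n=3 GSK343, n=5 controls). Linear models removed batch effects, and buffered genes were those altered only under GSK343 (FDR <0.05, fold change >1.3).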
# [5] = target: Histone-lysine N-methyltransferase EZH2 (Mus musculus) (UniProt Q61188); experiment: Inhibition of EZH2 in mouse B16-F1 migrating cells assessed as fold change in H3K27me3-buffered regulated Rnf145-mRNA expression at 3 uM measured by […] analysis relative to control cells; how it was run: as §1
# [6] = target: Histone-lysine N-methyltransferase EZH2 (Mus musculus) (UniProt Q61188); experiment: Inhibition of EZH2 in mouse B16-F1 migrating cells assessed as fold change in H3K27me3-buffered regulated 1700027J19Rik-mRNA expression at 3 uM measured by […] analysis relative to control cells; how it was run: as §2
# [7] = target: Histone-lysine N-methyltransferase EZH2 (Mus musculus) (UniProt Q61188); experiment: Inhibition of EZH2 in mouse B16-F1 migrating cells assessed as fold change in H3K27me3-buffered regulated Sqle-mRNA expression at 3 uM measured by […] analysis relative to control cells; how it was run: as §1
# [8] = target: Histone-lysine N-methyltransferase EZH2 (Mus musculus) (UniProt Q61188); experiment: Inhibition of EZH2 in mouse B16-F1 migrating cells assessed as fold change in H3K27me3-buffered regulated 4930503L19Rik-mRNA expression at 3 uM measured by […] analysis relative to control cells; how it was run: as §2
# [9] = target: Histone-lysine N-methyltransferase EZH2 (Mus musculus) (UniProt Q61188); experiment: Inhibition of EZH2 in mouse B16-F1 migrating cells assessed as fold change in H3K27me3-independent regulated Pwwp2b-mRNA expression at 3 uM measured by […] analysis relative to control cells; how it was run: as §1
# [10] = target: Histone-lysine N-methyltransferase EZH2 (Mus musculus) (UniProt Q61188); experiment: Inhibition of EZH2 in mouse B16-F1 migrating cells assessed as fold change in H3K27me3-buffered regulated Rassf1-mRNA expression at 3 uM measured by […] analysis relative to control cells; how it was run: as §2
# [11] = target: Histone-lysine N-methyltransferase EZH2 (Mus musculus) (UniProt Q61188); experiment: Inhibition of EZH2 in mouse B16-F1 migrating cells assessed as fold change in H3K27me3-independent regulated Skil-mRNA expression at 3 uM measured by […] analysis relative to control cells; how it was run: as §1
# [12] = target: Histone-lysine N-methyltransferase EZH2 (Mus musculus) (UniProt Q61188); experiment: Inhibition of EZH2 in mouse B16-F1 migrating cells assessed as fold change in H3K27me3-buffered regulated Slc39a14-mRNA expression at 3 uM measured by […] analysis relative to control cells; how it was run: as §1
# [13] = target: T1, RNA polymerase II (Mus musculus) (UniProt P08775+Q8CFI7+P97760+A0A3Q4L2S8+Q80UW8+P61219+P62488+Q923G2+P60898+O08740+Q63871+P62876); experiment: Inhibition of RNA polymerase II in mouse B16-F1 migrating cells assessed as fold change in Tk2-RNA stability at 0.1 mM measured by […] analysis relative to control cells
# [14] = target: T1, RNA polymerase II (Mus musculus); experiment: Inhibition of RNA polymerase II in mouse B16-F1 migrating cells assessed as fold change in Socs5-RNA stability at 0.1 mM measured by […] analysis relative to control cells
# [15] = target: T1, RNA polymerase II (Mus musculus); experiment: Inhibition of RNA polymerase II in mouse B16-F1 migrating cells assessed as fold change in Efcab7-RNA stability at 0.1 mM measured by ChIP-seq analysis relative to control cells
# [16] = target: T1, RNA polymerase II (Mus musculus); experiment: Inhibition of RNA polymerase II in mouse B16-F1 migrating cells assessed as fold change in Galk1-RNA stability at 0.1 mM measured by ChIP-seq analysis relative to control cells
# [17] = target: T1, RNA polymerase II (Mus musculus); experiment: Inhibition of RNA polymerase II in mouse B16-F1 migrating cells assessed as fold change in Adam17-RNA stability at 0.1 mM measured by […] analysis relative to control cells
# [18] = target: T1, RNA polymerase II (Mus musculus); experiment: Inhibition of RNA polymerase II in mouse B16-F1 migrating cells assessed as fold change in Repin1-RNA stability at 0.1 mM measured by […] analysis relative to control cells
# [19] = target: T1, RNA polymerase II (Mus musculus); experiment: Inhibition of RNA polymerase II in mouse B16-F1 migrating cells assessed as fold change in Nelfe-RNA stability at 0.1 mM measured by ChIP-seq analysis relative to control cells
# [20] = target: T1, RNA polymerase II (Mus musculus); experiment: Inhibition of RNA polymerase II in mouse B16-F1 migrating cells assessed as fold change in 2310030G06Rik-RNA stability at 0.1 mM measured by […] analysis relative to control cells
# [21] = target: T1, RNA polymerase II (Mus musculus); experiment: Inhibition of RNA polymerase II in mouse B16-F1 migrating cells assessed as fold change in Ndrg1-RNA stability at 0.1 mM measured by ChIP-seq analysis relative to control cells
# [22] = target: T1, RNA polymerase II (Mus musculus); experiment: Inhibition of RNA polymerase II in mouse B16-F1 migrating cells assessed as fold change in Rpl27-RNA stability at 0.1 mM measured by […] analysis relative to control cells
# [23] = target: T1, RNA polymerase II (Mus musculus); experiment: Inhibition of RNA polymerase II in mouse B16-F1 migrating cells assessed as fold change in Eif2s3x-RNA stability at 0.1 mM measured by […] analysis relative to control cells
# How it was run: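 Mouse B16-F1 melanoma cells grown to confluence on fibronectin in DMEM/10% FCS at 37 °C, 7% CO2. Migration induced by multiple scratches and 3 h incubation; unscratched controls. DRB 0.1 mM added 3 h before lysis. RNA from poly A-selected mRNA was sequenced (RNA-seq, three replicates per DRB group). Fold change computed for DRB-treated migrating vs DRB-treated control cells; cutoffs fold change >1.3, FDR <0.05.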
# [24] = target: T1, RNA polymerase II (Mus musculus); experiment: Inhibition of RNA polymerase II in mouse B16-F1 migrating cells assessed as fold change in Bcap29-RNA stability at 0.1 mM measured by […] analysis relative to control cells
# Histone-lysine N-methyltransferase EZH2 (Mus musculus), sequence (Q61188 whole entry): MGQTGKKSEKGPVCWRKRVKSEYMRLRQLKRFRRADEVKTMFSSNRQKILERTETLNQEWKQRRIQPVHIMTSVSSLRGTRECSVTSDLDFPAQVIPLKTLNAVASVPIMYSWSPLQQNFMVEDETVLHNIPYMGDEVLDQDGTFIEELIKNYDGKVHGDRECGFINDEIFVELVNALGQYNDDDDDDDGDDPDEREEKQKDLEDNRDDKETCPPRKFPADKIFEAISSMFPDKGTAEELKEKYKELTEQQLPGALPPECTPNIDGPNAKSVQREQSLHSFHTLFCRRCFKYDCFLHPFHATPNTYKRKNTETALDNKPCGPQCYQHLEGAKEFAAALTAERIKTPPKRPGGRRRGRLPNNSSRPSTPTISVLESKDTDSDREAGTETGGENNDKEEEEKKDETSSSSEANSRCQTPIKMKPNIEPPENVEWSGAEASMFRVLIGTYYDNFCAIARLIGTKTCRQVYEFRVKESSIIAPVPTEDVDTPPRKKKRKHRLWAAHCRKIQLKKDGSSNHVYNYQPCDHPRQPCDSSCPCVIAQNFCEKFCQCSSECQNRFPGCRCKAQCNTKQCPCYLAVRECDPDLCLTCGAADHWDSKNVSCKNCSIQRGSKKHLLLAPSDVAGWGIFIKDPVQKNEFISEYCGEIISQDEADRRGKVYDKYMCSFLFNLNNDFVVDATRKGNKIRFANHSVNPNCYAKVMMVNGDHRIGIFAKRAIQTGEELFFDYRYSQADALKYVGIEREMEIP
structure (smiles),measurement,setting,value
CCCc1cc(C)[nH]c(=O)c1CNC(=O)c1cc(-c2ccnc(N3CCN(C)CC3)c2)cc2c1cnn2C(C)C,log2FC,[1],-0.45
same,log2FC,[2],-0.5
same,log2FC,[3],0.42
same,log2FC,[4],-0.55
same,log2FC,[5],-0.49
same,log2FC,[6],0.73
same,log2FC,[7],0.39
same,log2FC,[8],-0.64
same,log2FC,[9],0.46
same,log2FC,[10],-0.52
same,log2FC,[11],0.42
same,log2FC,[12],0.46
OC[C@H]1O[C@@H](n2cnc3cc(Cl)c(Cl)cc32)[C@H](O)[C@@H]1O,log2FC,[13],0.79
same,log2FC,[14],-0.48
same,log2FC,[15],-0.79
same,log2FC,[16],0.67
same,log2FC,[17],-0.56
same,log2FC,[18],-0.71
same,log2FC,[19],0.39
same,log2FC,[20],-0.91
same,log2FC,[21],0.7
same,log2FC,[22],0.51
same,log2FC,[23],-0.51
same,log2FC,[24],-0.48
